Measurements gathered from unrelated publications.
Observed: cell growth or viability

| SMILES | cell line | technique | time | IC50 [nM] |
| --- | --- | --- | --- | --- |
| CC(C)C[C@H](NC(=O)[C@H](Cc1ccccc1)NC(=O)c1cnccn1)B(O)O | A 172 | ATP luminescence |  | 8.7 |
| NCCOc1cc(C(=O)Nc2cc(OCCN)c3ccccc3n2)nc(C(=O)Nc2cc(OCCN)c3ccccc3n2)c1 | HT-1080 | ATP luminescence | 72 h | 600 |
| Cn1ccnc1CNCCNc1ccnc2cc(Cl)ccc12 | CHO | MTT |  | 240000 |
| COc1c(C)c(OC)c2c(c1C)OC(c1ccccc1)CC2=O (centres unmarked) | SH-SY5Y | SRB | 72 h | > 50000 |
| C=CC(=O)Nc1ccc(CCn2cc(C[C@@]3(O)C[C@@H]4c5cc(OCc6cc(C)cc(C)c6)c(OCc6cc(C)cc(C)c6)cc5CCN4[C@@H](C)C3)nn2)cc1 | GES1 | MTT | 48 h | 730 |
| COc1cc(OC)c(/C=C/S(=O)(=O)Nc2ccc(OC)c(N)c2)c(OC)c1 | NCI-H187 | trypan blue | 96 h | 4 |
| C=C(C)C(=O)Nc1ccc(-c2c(-c3ccc(Oc4nccc(C)n4)c(F)c3)c3c(N)ncnc3n2C)cc1 | SNU-16 | ATP luminescence | 96 h | 3.25 |
| O=C1Nc2ccccc2C1=Cc1cc2cc(Cl)ccc2nc1Cl | CHO | MTT | 72 h | 38500 |
| COc1cccc2c1C(=O)c1c(O)c3c(c(O)c1C2=O)C[C@@](O)(C(=O)CO)C[C@@H]3O[C@H]1C[C@H](N)[C@H](O)[C@H](C)O1 | A 172 | WST-1 | 72 h | 40 |
| O=C(Nc1cc(OCCN2CCCC2)c2ccccc2n1)c1cc(Cl)cc(C(=O)Nc2cc(OCCN3CCCC3)c3ccccc3n2)n1 | HT-1080 | ATP luminescence | 72 h | 3400 |
| O=C(O)c1ccc(NC(=O)c2cc3cc(Cl)ccc3[nH]2)cc1 | T24 | MTT |  | 15000 |
| COc1cc(Nc2nccc(-c3cnn4nc(OC)ccc34)n2)cc(C(F)(F)F)c1 | A 172 | ATP luminescence |  | 430 |
| NCCOc1cc(NC(=O)c2cc(OCc3ccc(F)cc3)cc(C(=O)Nc3cc(OCCN)c4ccccc4n3)n2)nc2ccccc12 | HT-1080 | ATP luminescence | 72 h | 1600 |
| CC(=O)O[C@@]12CO[C@@H]1C[C@H](O)[C@@]1(C)C(=O)[C@H](O)C3=C(C)[C@@H](OC(=O)[C@H](O)[C@@H](NC(=O)OC(C)(C)C)c4ccccc4)C[C@@](O)([C@@H](OC(=O)c4ccccc4)[C@H]21)C3(C)C | HCC1937 | ATP luminescence | 72 h | > 2500 |
| CN(C)CCOc1cc(NC(=O)c2cc(Cl)cc(C(=O)Nc3cc(OCCN(C)C)c4ccccc4n3)n2)nc2ccccc12 | HT-1080 | ATP luminescence | 72 h | 2200 |
| CCCCN(Cc1ccc(C(=O)NO)cc1)C(=O)Nc1ccccc1 | SUP-B15 | ATP luminescence | 72 h | 8660 |
| CC(C)/N=C1\c2cc(C(N)=O)nc3c(N)c(Cl)c(N)c(c23)N1C | HCC4017 |  |  | 480 |
